The text below walks through data of ChEMBL document CHEMBL1155083, “Piperazine sulfonamides as potent, selective, and orally available 11beta-hydroxysteroid dehydrogenase type 1 inhibitors with efficacy in the rat cortisone-induced hyperinsulinemia model” (J Med Chem, 2008).

Series [1] deals with 11-beta-hydroxysteroid dehydrogenase 1 (Homo sapiens, UniProt P28845). Briefly: Inhibition of human 11betaHSD1 expressed in CHO cells by cell based assay.
Series [2] addresses T1, 11-beta-hydroxysteroid dehydrogenase 1 (Mus musculus, UniProt P50172). Briefly: Inhibition of mouse 11betaHSD1 expressed in CHO cells by cell based assay.
For series [3], the target named is T1, 11-beta-hydroxysteroid dehydrogenase 1. In words: Inhibition of C57BL/6 mouse 11betaHSD1 in presence of human serum.
Series [4] has as its target T2, 11-beta-hydroxysteroid dehydrogenase type 2 (Homo sapiens) (UniProt P80365).
T2 sequence (whole entry): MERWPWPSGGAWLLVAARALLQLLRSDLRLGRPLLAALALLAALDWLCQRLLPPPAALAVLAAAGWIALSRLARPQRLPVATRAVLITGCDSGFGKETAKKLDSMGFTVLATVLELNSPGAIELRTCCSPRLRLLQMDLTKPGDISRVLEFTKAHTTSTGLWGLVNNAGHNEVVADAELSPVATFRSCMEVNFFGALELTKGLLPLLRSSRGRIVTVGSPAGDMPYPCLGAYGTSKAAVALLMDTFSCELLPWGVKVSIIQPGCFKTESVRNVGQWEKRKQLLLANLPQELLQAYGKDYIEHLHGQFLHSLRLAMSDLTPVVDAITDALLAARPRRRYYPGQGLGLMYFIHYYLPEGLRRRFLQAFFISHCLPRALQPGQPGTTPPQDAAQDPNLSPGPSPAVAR
Briefly: Inhibition of 11betaHSD2 at 100 uM by cell based assay.

Series [5] in a line: Metabolic stability assessed as half life in mouse liver microsomes. Background: Liver microsomes are a subcellular fraction often used to study metabolism.
Series [6] in a line: Metabolic stability assessed as half life in human liver microsomes.
The nature of series [7]: Clearance in mouse at 2 mg/kg, iv. Format: ADME, organism-based. More on the design: dose 2 mg/kg, route intravenous. The following applies: in vivo.
Series [8] can be described thus: Oral bioavailability in mouse at 30 mg/kg. Format: ADME, organism-based. The following applies: in vivo.
A further series concerns Mus musculus. Briefly: Ex vivo inhibition of 11betaHSD1 in C57BL/6 mouse assessed as conversion of [3H]cortisone to [3H]cortisole in liver at 30 mg/kg, po. Format: functional. The following applies: C57BL/6, Liver. The gist of the method: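 Mice dosed orally; sacrificed 5 h after dosing. Liver samples taken and 11β-HSD1 conversion of cortisone to cortisol measured; percent inhibition reported.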

Activity calls are given as the source filed them. No cut-off for these calls is given here.

T1 sequence (P50172 whole entry): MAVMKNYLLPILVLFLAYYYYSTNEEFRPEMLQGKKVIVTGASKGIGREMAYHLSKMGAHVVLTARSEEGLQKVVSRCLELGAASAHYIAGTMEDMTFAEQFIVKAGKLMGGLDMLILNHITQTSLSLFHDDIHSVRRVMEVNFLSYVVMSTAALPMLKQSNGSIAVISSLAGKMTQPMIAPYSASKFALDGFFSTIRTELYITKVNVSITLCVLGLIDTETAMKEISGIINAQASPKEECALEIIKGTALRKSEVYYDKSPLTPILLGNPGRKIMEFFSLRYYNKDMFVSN
Chain of 11-beta-hydroxysteroid dehydrogenase 1 (Homo sapiens, UniProt P28845) (P28845 whole entry): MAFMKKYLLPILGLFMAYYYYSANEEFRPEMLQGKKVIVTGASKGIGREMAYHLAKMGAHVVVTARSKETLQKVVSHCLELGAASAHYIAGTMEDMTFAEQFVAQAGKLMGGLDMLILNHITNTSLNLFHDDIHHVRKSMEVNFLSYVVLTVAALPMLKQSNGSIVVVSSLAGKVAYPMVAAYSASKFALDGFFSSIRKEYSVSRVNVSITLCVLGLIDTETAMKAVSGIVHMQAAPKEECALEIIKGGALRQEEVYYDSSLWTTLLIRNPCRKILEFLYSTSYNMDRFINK

By IC50 is commonly meant the concentration needed to halve the response being measured. As to `C[C@@H]1CN(c2ccc(F)cc2C(F)(F)F)CCN1S(=O)(=O)c1cccc(N2CCCC2)c1`, the IC50 was determined as 61 nM in [1], 16 nM in [2] and 56 nM in series [3]. In addition, the outcome in series [4] was inactive.

As usually defined, the half-life is how long it takes for the measured level to halve. For `O=C1CN(S(=O)(=O)c2ccc(Cl)c(Cl)c2)CCN1c1ncccc1C(F)(F)F`, the values for the IC50 in [1] and in series [2] were 9900 nM and over 10000 nM, respectively. In [4], the outcome was inactive. The half-life in series [5] and in series [6] was 30 min throughout.

For the molecule `COC(=O)N1CCN(c2cccc(S(=O)(=O)N3CCN(c4ccc(F)cc4C(F)(F)F)C[C@H]3C)c2)CC1`, the IC50 was 330 nM in [1], 11 nM in series [2] and 220 nM in series [3]. The result in series [4] was inactive.

For `O=C1CN(c2ncccc2C(F)(F)F)CCN1S(=O)(=O)c1ccc(Cl)c(Cl)c1`, the IC50 is 500 nM in series [1] and over 10000 nM in series [2]. For the same molecule, the result in [4] was inactive. The half-life worked out at 6 min in series [5] and 2 min in [6].

On to `C[C@@H]1CN(c2ccc(F)cc2C(F)(F)F)CCN1S(=O)(=O)c1cccc(-n2ccnc2)c1`, for which the IC50 in series [1] was found to be 74 nM; in series [2], 11 nM; in series [3], 73 nM. In addition, the outcome in [4] was inactive.

Consider `C[C@@H]1CN(c2ccc(F)cc2C(F)(F)F)CCN1S(=O)(=O)c1cccc(N2CCCCC2)c1`, for which the results for the IC50 in series [1], in series [2] and in [3] were 15 nM, 10 nM and 67 nM, respectively. The outcome in series [4] was inactive.

Consider `C[C@@H]1CN(c2ccc(F)cc2C(F)(F)F)CCN1S(=O)(=O)c1cccc(N2CCCC2C(=O)O)c1` (some centres not stated), for which the figures for the IC50 in series [1], in series [2] and in series [3] were 69 nM, 27 nM and 32 nM, respectively. Also, the result in series [4] was inactive.

Turning to `CC(C)N1CCN(c2cccc(S(=O)(=O)N3CCN(c4ccc(F)cc4C(F)(F)F)C[C@H]3C)c2)CC1`, the IC50 in [1] amounted to 490 nM; in series [2], 150 nM; in series [3] it was 250 nM. Further, the result in [4] was inactive.

As for `C[C@@H]1CN(c2ccc(F)cc2C(F)(F)F)CCN1S(=O)(=O)c1cccc(N2CCC(C(N)=O)C2)c1` (some centres not stated), the IC50 in series [1] is 32 nM; in [2], 11 nM; in [3], 14 nM. The result in series [4] was inactive.

`COC(=O)C1CCN(c2cccc(S(=O)(=O)N3CCN(c4ccc(F)cc4C(F)(F)F)C[C@H]3C)c2)C1` (some centres not stated): the IC50 stood at 11 nM in [1], 10 nM in [2] and 55 nM in series [3]. Moreover, in [4], the result was inactive.

As for `C[C@@H]1CN(c2ccc(F)cc2C(F)(F)F)CCN1S(=O)(=O)c1cccc(N2CC[C@@H](O)C2)c1`, the results for the IC50 in [1], in [2] and in [3] were 10 nM, 12 nM and 13 nM, respectively. In series [4], the result was inactive.

On to `C[C@@H]1CN(c2ccc(F)cc2C(F)(F)F)CCN1S(=O)(=O)c1cccc(N2CCNCC2)c1`, for which the half-maximal inhibitory concentration (IC50) in [1] is over 10000 nM; in [2], 160 nM; in [3] it was 190 nM. Also, in [4], the result was inactive.

On to `C[C@@H]1CN(c2ccc(F)cc2C(F)(F)F)CCN1S(=O)(=O)c1cccc(-n2cccn2)c1`, for which the IC50 in series [1] worked out at 13 nM; in series [2] it was 12 nM; in [3] it was 100 nM. Besides, the outcome in [4] was inactive.

For `C[C@@H]1CN(c2ccccc2C(F)(F)F)CCN1S(=O)(=O)c1ccc(Cl)c(Cl)c1`, the concentration for half-maximal inhibition (IC50) in [1] and in [2] was 10 nM in each case. In series [4], the result was inactive. Besides, the figures for the half-life in series [5] and in series [6] were 3 min and 5 min, respectively.

On to `O=S(=O)(c1ccc(Cl)c(Cl)c1)N1CCN(c2ccc(F)cc2C(F)(F)F)CC1`, for which the IC50 in series [1] is 68 nM; in series [2], 250 nM. In addition, the result in series [4] was inactive. Also, the half-life was determined as 8 min in [5] and 12 min in series [6].

Consider `C[C@@H]1CN(c2ccc(F)cc2C(F)(F)F)CCN1S(=O)(=O)c1cccc(N2CC[C@H](O)C2)c1`, for which the IC50 in series [1] worked out at 28 nM; in series [2], 20 nM; in series [3], 41 nM. The outcome in series [4] was inactive.

For `C[C@@H]1CN(c2ccc(F)cc2C(F)(F)F)CCN1S(=O)(=O)c1cccc(N2CCOCC2)c1`, the IC50 in [1] is 13 nM; in series [2] it was 11 nM; in [3] it was 56 nM. Also, in [4], the result was inactive.

With `CCN1CCN(c2cccc(S(=O)(=O)N3CCN(c4ccc(F)cc4C(F)(F)F)C[C@H]3C)c2)CC1`, the IC50 turned out to be 30 nM in [1], 29 nM in series [2] and 45 nM in series [3]. In addition, the result in [4] was inactive.

In general, clearance refers to the rate of elimination divided by the concentration. A word on the bioavailability: it is dose-corrected exposure relative to a reference, in per cent. A low value points to little systemic uptake. What is called inhibition in vivo is the relative decrease from the control value, in per cent. Turning to `C[C@@H]1CN(c2ccc(F)cc2C(F)(F)F)CCN1S(=O)(=O)c1cccc(N2CCC(C(=O)O)C2)c1` (some centres not stated), the results for the IC50 in series [1], in series [2] and in series [3] were 160 nM, 10 nM and 90 nM, respectively. In addition, in [7], the clearance came out at 55 mL/min/kg. Further, in series [8], the bioavailability was 100%. Moreover, the inhibition in vivo at 30 mg/kg with Mus musculus came out at 36%. The outcome in [4] was inactive. Further, in series [5], the half-life is over 30 min.

Consider `C[C@@H]1CN(c2ccc(F)cc2C(F)(F)F)CCN1S(=O)(=O)c1cccc(-n2cnnc2)c1`, for which the results for the IC50 in series [1], in series [2] and in series [3] were 120 nM, 230 nM and 120 nM, respectively. Also, the outcome in [4] was inactive.

On to `C[C@@H]1CN(c2ncccc2Cl)[C@@H](C)CN1S(=O)(=O)c1ccc(Cl)c(Cl)c1` (relative stereo), for which the results for the IC50 in series [1] and in [2] were 1600 nM and 4700 nM, respectively. Also, the result in series [4] was inactive. In addition, the half-life came to 2 min in [5] and 3 min in series [6].

As for `O=S(=O)(c1ccc(Cl)c(Cl)c1)N1CCN(c2ncccc2C(F)(F)F)CC1`, the IC50 in series [1] was 61 nM; in series [2], 190 nM. Besides, the outcome in series [4] was inactive. Moreover, the half-life in series [5] and in series [6] was 5 min each time.

Consider `O=S(=O)(c1ccc(Cl)c(Cl)c1)N1CCN(c2ccccc2C(F)(F)F)CC1`, for which the IC50 is 52 nM in series [1] and 420 nM in series [2]. For the same molecule, the result in series [4] was inactive. For the same molecule, the values for the half-life in series [5] and in [6] were 3 min and 4 min, respectively.

In the case of `CCNC(=O)N1CCN(c2cccc(S(=O)(=O)N3CCN(c4ccc(F)cc4C(F)(F)F)C[C@H]3C)c2)CC1`, the IC50 came to 370 nM in series [1], 12 nM in series [2] and 220 nM in series [3]. The result in series [4] was inactive.

`C[C@@H]1CN(c2ncccc2Cl)C[C@H](C)N1S(=O)(=O)c1ccc(Cl)c(Cl)c1`: the IC50 in series [1] turned out to be 1300 nM; in series [2] it was 6900 nM. In series [4], the outcome was inactive. The half-life in series [5] is 3 min; in [6] it was 6 min.
